Measurements from ChEMBL document CHEMBL1138199, “Identification of compounds with anti-West Nile Virus activity” (J Med Chem, 2006).
pEC50: −log10 of the molar value.

How the values were obtained:
West Nile virus [1] = test: Inhibition of West Nile viral Rluc-Neo-Rep in BHK21 cell line; format: functional, organism-based; settings: BHK-21
Outline: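 BHK-21 cell line stably carrying Rluc-Neo-Rep replicon; inhibition read as suppression of Renilla luciferase signal. Initial screen at 30 µM, 1% DMSO final; EC50 (µM) then determined.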

BHK-21 [2] = test: Cytotoxicity against BHK21 cell line by MTT assay; format: functional; settings: Mesocricetus auratus
Outline: (§1)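 MTT cytotoxicity assay run in BHK-21 and Vero cells on compounds giving >50% Rluc inhibition in the primary screens; CC50 reported in µM.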

[3] = Therapeutic index (CC50/EC50) in BHK21 cells; format: cell-based, BHK-21; settings: hamster, read-out: Ratio CC50/EC50
Outline: (§2)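 TI computed as CC50/EC50, using MTT CC50 and replicon EC50 in BHK-21 cells, or MTT CC50 and Rluc-FL-WNV EC50 in Vero cells.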

West Nile virus [4] = test: Inhibition of Rluc-FL-WNV replicon in Vero cells; format: functional, organism-based
Outline: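 Vero cells infected with full-length WNV carrying Renilla luciferase reporter (Rluc-FL-WNV), covering entry, replication and assembly; inhibition read as suppression of luciferase signal. Compounds first screened at 30 µM in 1% DMSO final, then EC50 (µM) determined.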

Vero [5] = test: Cytotoxicity against Vero cells by MTT assay; format: functional; settings: Chlorocebus sabaeus; outline: as §1
[6] = Therapeutic index (CC50/EC50) in Vero cells; format: cell-based; settings: monkey, read-out: Ratio CC50/EC50; outline: as §2
BHK-21 [7] = test: Inhibition of West Nile virus VLP replicon in BHK21 cell line; format: functional, cell-based; settings: Mesocricetus auratus
Outline: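 Naive BHK-21 cells infected with virus-like particles, made by expressing WNV structural proteins in cells carrying the Rluc-Neo-Rep replicon, which package replicon RNA. This captures entry and replication but not assembly. Inhibition is read as suppression of Renilla luciferase signal. Compounds were given in 1% DMSO final, and EC50 is in µM.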

Vero [8] = test: Inhibition of West Nile viral Rluc-Neo-Rep in Vero cells; format: functional, cell-based; settings: Chlorocebus sabaeus
Outline: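 Vero cells containing the Rluc-Neo-Rep replicon, used to check cell-line dependence; inhibition measured as suppression of Renilla luciferase signal, EC50 in µM.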

West Nile virus [9] = test: Activity against West Nile virus RlucRep RNA translation in BHK21 cells at 100 uM, 2 hr post transfection; format: functional, BHK-21
Outline: (§3)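 BHK cells transfected with WN RlucRep RNA (transient replicon), incubated with compound at 33 or 100 µM; luciferase read at 2, 4 and 72 h post-transfection. 2 and 4 h signals report viral translation, 72 h reports RNA synthesis. Activity given as percent of luciferase signal versus mock-treated transfection; average of two to three experiments.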

West Nile virus [10] = test: Activity against West Nile virus RlucRep RNA translation in BHK21 cells at 33 uM, 4 h post transfection; format: functional, BHK-21; outline: as §3
West Nile virus [11] = test: Activity against West Nile virus RlucRep RNA translation in BHK21 cells at 100 uM, 4 hr post transfection; format: functional, BHK-21; outline: as §3
West Nile virus [12] = test: Activity against West Nile virus RlucRep RNA synthesis in BHK21 cells at 33 uM, 72 hr post transfection; format: functional, BHK-21; outline: as §3
West Nile virus [13] = test: Activity against West Nile virus RlucRep RNA synthesis in BHK21 cells at 100 uM, 72 h post transfection; format: functional, BHK-21; outline: as §3
West Nile virus [14] = test: Activity against West Nile virus RlucRep RNA translation in BHK21 cells at 33 uM, 2 hr post transfection; format: functional, BHK-21; outline: as §3
West Nile virus [15] = test: Inhibition of West Nile virus in vero cells at 11 uM; values are per cent of control
West Nile virus [16] = test: Inhibition of West Nile virus in Vero cells at 33 uM; values are per cent of control
West Nile virus [17] = test: Inhibition of West Nile virus in Vero cells at 0.4 uM; values are per cent of control
West Nile virus [18] = test: Inhibition of West Nile virus in Vero cells at 1.2 uM; values are per cent of control
West Nile virus [19] = test: Inhibition of West Nile virus in Vero cells at 3.7 uM; values are per cent of control
West Nile virus [20] = test: Inhibition of West Nile virus in Vero cells at 100 uM; values are per cent of control

Structure (SMILES)	pEC50 (West Nile virus [1])	CC50 (BHK-21 [2]) [µM]	selectivity ratio [3]	pEC50 (West Nile virus [4])	CC50 (Vero [5]) [µM]	selectivity ratio [6]	pEC50 (BHK-21 [7])	pEC50 (Vero [8])	Activity (West Nile virus [9]) [%]	Activity (West Nile virus [10]) [%]	Activity (West Nile virus [11]) [%]	Activity (West Nile virus [12]) [%]	Activity (West Nile virus [13]) [%]	Activity (West Nile virus [14]) [%]	remaining activity at 11 µM (West Nile virus [15]) [%]	remaining activity at 33 µM (West Nile virus [16]) [%]	remaining activity at 0.4 µM (West Nile virus [17]) [%]	remaining activity at 1.2 µM (West Nile virus [18]) [%]	remaining activity at 3.7 µM (West Nile virus [19]) [%]	remaining activity at 100 µM (West Nile virus [20]) [%]
O=C(c1ccccc1)N1N=C(c2cccs2)CC1c1ccc(Cl)cc1 (configuration not stated)	4.77	> 300	> 18	4.64	> 300	> 13	4.82	4.82												
CN1CCN(c2cc(-c3ccc(C(C)(C)C)cc3)nc3ccccc23)CC1	4.84	50	3.4	4.82	20	1.3	5.10													
O=C(Cc1ccc(Cl)cc1)N1N=C(c2cccs2)CC1c1ccc([N+](=O)[O-])cc1 (configuration not stated)	4.96	> 300	> 27	4.60	> 300	> 12	5.10	5.15	81	92	93	12	16	80	55	23	100	92	90	23
CN1CCN(c2cc(-c3ccc(C(C)(C)C)cc3)c3ccccc3n2)CC1	4.77	110	6.5	4.52	25	0.8	4.70													
CN1CCN(Cc2ccc3c(c2)Oc2ccccc2C3O)CC1 (configuration not stated)	4.87	325	24	5.00	50	5	5.40													
COc1c(C)c2c(c(O)c1C/C=C(\C)CCC(=O)O)C(=O)OC2 [MYCOPHENOLIC ACID]	5.85			7.40			7.40	7.10												
NC(=O)c1ncn([C@@H]2O[C@H](CO)[C@@H](O)[C@H]2O)n1 [RIBAVIRIN]	4.74			4.52			5.96	3.92												
